The list is not random: actives were taken first. Their share in the collection is about 1.8%.
LMPTP inh: LMPTP (human) inhibition; P24666; recombinant LMPTP-A, OMFP fluorogenic substrate, fluorescence intensity; inhibition, % at 20 µM; hit rate 0.22% among 360,000;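 active = compounds that cut the enzyme signal by at least half of the control window in the single-dose screen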;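 also: plate controls were DMSO wells with enzyme plus substrate for no effect and substrate without enzyme for full effect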
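Test system: LMPTP-A phosphatase enzyme; input: 0.625 nM LMPTP-A final; reagent: OMFP substrate, 400 µM final; compound dosing: 20 µM single dose, 3% DMSO; incubation: 50 min dark incubation at room temperature; measured by: endpoint fluorescence intensity from OMFP dephosphorylation; measure: % inhibition relative to no-enzyme and uninhibited control wells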
Scp1 inh: inhibitors of human Scp-1 phosphatase | AID 493091 | hit rate 0.88% among 340,000 | inhibition, % at 20 µM | Recombinant Scp1, phosphopeptide, malachite green phosphate absorbance;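 active = inhibition above about 50% at 20 µM, limit read from the data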;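 also: plate controls were DMSO wells with enzyme for no effect and wells lacking enzyme for full effect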
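assay system = SCP-1 phosphatase catalytic domain, residues 76-261 | buffer or medium = 50 mM Tris acetate pH 5.5, 0.005% Tween-20, 10 mM MgCl2 | incubation = enzyme reaction 45 min at room temperature, colour 5 min, stabilisation 30 min | signal = Phosphate-binding colour reagent, absorbance read at 630 nm | measure = % inhibition at 20 µM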
SUMO1 PPI mod: modulators of human SUMO1-mediated protein-protein interactions; P63165; SUMO1 binding to a labelled peptide, TR-FRET, 1 h; inhibition, % at 20 µM; hit rate 0.33% among 360,000; in the data active = inhibition above about 37%
HKDC1 inh: blocks human hexokinase HKDC1 activity | Q2TB90 | recombinant HKDC1, G6PDH/diaphorase resazurin coupled fluorescence | inhibition, % at 20 µM | hit rate 0.16% among 340,000;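 active = inhibition above about 35% when tested at 20 µM, limit read from the data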;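 also: plate controls were DMSO wells with enzyme for no effect and DMSO wells lacking enzyme for full effect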
Target sequence (Q2TB90 whole entry, looked up): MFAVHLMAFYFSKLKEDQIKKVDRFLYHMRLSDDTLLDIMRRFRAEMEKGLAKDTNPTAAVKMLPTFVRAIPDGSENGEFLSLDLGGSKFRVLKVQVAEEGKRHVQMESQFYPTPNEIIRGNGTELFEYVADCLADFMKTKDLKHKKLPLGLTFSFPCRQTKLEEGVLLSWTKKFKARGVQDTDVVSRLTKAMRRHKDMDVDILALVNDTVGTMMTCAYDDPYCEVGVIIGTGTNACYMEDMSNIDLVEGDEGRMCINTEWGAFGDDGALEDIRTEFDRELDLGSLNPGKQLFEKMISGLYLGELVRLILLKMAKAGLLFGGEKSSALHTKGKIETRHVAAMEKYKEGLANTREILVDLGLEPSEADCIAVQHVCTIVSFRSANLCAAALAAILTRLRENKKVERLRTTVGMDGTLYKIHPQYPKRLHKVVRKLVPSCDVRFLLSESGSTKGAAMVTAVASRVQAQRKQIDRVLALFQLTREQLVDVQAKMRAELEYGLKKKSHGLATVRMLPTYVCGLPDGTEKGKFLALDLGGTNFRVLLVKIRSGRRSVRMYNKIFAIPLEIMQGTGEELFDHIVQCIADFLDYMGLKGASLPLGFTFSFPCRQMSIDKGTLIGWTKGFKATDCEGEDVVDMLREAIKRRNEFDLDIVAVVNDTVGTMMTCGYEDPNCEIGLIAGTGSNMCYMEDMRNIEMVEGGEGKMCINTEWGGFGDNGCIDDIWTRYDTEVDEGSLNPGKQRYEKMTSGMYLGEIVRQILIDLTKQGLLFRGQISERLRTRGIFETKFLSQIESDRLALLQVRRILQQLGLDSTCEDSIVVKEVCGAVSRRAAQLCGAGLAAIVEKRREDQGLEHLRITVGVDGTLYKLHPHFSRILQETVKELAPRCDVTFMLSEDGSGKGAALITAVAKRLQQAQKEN
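Material – in-house recombinant HK5 (HKDC1) enzyme · Quantity – HKDC1 at 5 µg/mL · Buffer or medium – pH 8.0 Tris buffer with 10 mM MgCl2 · Reagent – glucose with 1 mM ATP · Dosing – single 20 µM dose · Times – reaction time 90 min, room temperature, protected from light · Technique – resorufin fluorescence at 613 nm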
DNMT1 inh: inhibitors of human DNMT1; inhibition (reported as % activation of signal), % at 10 µM; hit rate 0.83% among 360,000; DNMT1 molecular beacon, Hinp1I cleavage, fluorescence; P26358; in the data active = inhibition above about 50%
STEP inh: STEP (human) phosphatase inhibition; inhibition, % at 20 µM; recombinant STEP, OMFP fluorogenic substrate, fluorescence; AID 588621; hit rate 0.25% among 360,000;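 active = inhibition at 20 µM, scaled per plate between control wells, above about 37%, limit read from the data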;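 also: 0% = DMSO with enzyme and substrate and 100% = substrate only without enzyme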
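Also added – OMFP at 25 µM · Test system – STEP tyrosine phosphatase · Technique – FITC-channel fluorescence of OMFP product · Schedule – 20 min at room temperature, dark · Evaluation – control-normalized % inhibition with plate pattern correction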
Scp-1 conf: confirmation of human Scp-1 phosphatase inhibitors; shares compounds with Scp1 inh; recombinant SCP-1 catalytic domain, phosphate release, malachite green absorbance; inhibition, % at 20 µM; hit rate 61% among 2,500; AID 540281;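 also: plate controls were DMSO with enzyme for no effect and buffer wells lacking enzyme for full effect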
MG interference: counter-screen for Scp-1 inhibitors: colorimetric interference. shares compounds with Scp1 inh. Colorimetric interference counterscreen, malachite green absorbance 630 nm. apparent inhibition (interference), % at 20 µM. 2,500 tested, under 10 active. AID 540313;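 also: compounds added after enzyme reaction finished so only phosphate colour detection is probed; plate controls were DMSO wells with completed Scp-1 reaction for no effect and substrate wells lacking enzyme for full effect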
Scp1 DSF: binds human Scp-1, shifting its melting temperature; hit rate 25% among 1,500; thermal shift relative to vanadate control, % at 40 µM; shares compounds with Scp1 inh; Recombinant SCP1, Sypro Orange thermal shift Tm; AID 540329;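 active = substances whose mean melting-temperature shift, as a percentage of the reference inhibitor's shift, reaches about 5.3%, limit read from the data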;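 also: 0% = Tm of DMSO wells and 100% = Tm with sodium orthovanadate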
An asterisk follows results filed as active; x = no result shown.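 The calls were made as follows, unless noted: active = inhibition of at least 30% at 20 µM; inactive = the rest.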

SMILES	LMPTP inh	Scp1 inh	SUMO1 PPI mod	HKDC1 inh	DNMT1 inh	STEP inh	Scp-1 conf	MG interference	Scp1 DSF
O=C(O)c1cccc(S(=O)(=O)NCc2cccs2)c1	-1	-7	27	-3	7	0	x	x	x
Nc1cc([N+](=O)[O-])ccc1N1C(=O)CCCC1=O	2	64*	-8	-2	16	4	49*	-8	-16
CCOC(=O)c1ccc(NC(=S)NNC(=O)C2(C)CC2(Cl)Cl)cc1 (stereo not drawn)	0	6	10	3	-1	-3	x	x	x
CCOc1cc(/C=C(\C#N)C(=O)Nc2cccc(C(=O)O)c2)ccc1OCc1ccccc1Cl	3	46	30	7	7	20	x	x	x
C[C@@H]1CN([C@H](C)CO)C(=O)Cc2cc(NS(=O)(=O)c3cn(C)cn3)ccc2O[C@H]1CN(C)S(=O)(=O)c1ccc(Cl)cc1	0	65*	1	3	4	-1	0	-20	x
O=C(O)CSc1c2c(nc3cc(C(=O)Nc4ccc(F)c(Cl)c4)ccc13)CCCC2	2	52*	-10	6	-4	0	83*	-16	-2
CC(C)C(NC(=O)c1ccc(F)cc1)C(=O)N1CCN(C(=O)c2ccco2)CC1 (stereo not drawn)	0	-3	2	-5	4	-3	x	x	x
O=C(Cn1c(=O)oc2cc(S(=O)(=O)N3CCCC3)ccc21)N1CCN(c2ccccc2)CC1	0	69*	2	-6	0	5	-2	-16	x
O=C(COc1coc(CN2CCN(c3ccc(F)cc3)CC2)cc1=O)Nc1ccccc1	1	1	4	-9	-3	-1	x	x	x
Cc1ccc(OCC(=O)Nc2sc3c(c2C#N)CC(C)(C)NC3(C)C)cc1	0	-5	-1	1	-1	3	x	x	x
C=CCOc1ccc(Br)cc1/C=C1/SC(=Nc2ccc(C(=O)O)cc2)NC1=O	81*	86*	11	23	14	65*	75*	-13	5
COc1cc(OC)c(OC)cc1CN1CCN(Cc2cccn2C)CC1	-4	-9	0	-8	-14	0	x	x	x
C=CCN(C(=O)Nc1ccc(OC)cc1)c1nnc(-c2ccncc2)s1	0	0	-2	-2	-4	-2	x	x	x
Cc1ccccc1NC(=O)C1C(=O)Nc2ccccc2C(=O)N1Cc1ccccc1 (stereo not drawn)	-1	x	-3	x	x	x	x	x	x
CCOC(=O)C1CCCN(C(=O)c2cccc(S(=O)(=O)N(C)c3ccc(C)cc3)c2)C1 (stereo not drawn)	0	-4	-2	-4	0	0	x	x	x
O=C(COC(=O)c1ccc(S(=O)(=O)NCc2ccco2)cc1)Nc1ccc(Cl)cn1	9	60*	9	-5	40	4	64*	-11	6.4*
O=C(Cc1ccc(Br)cc1)NNC(=O)Nc1ccc(Cl)cc1	0	63*	3	-13	26	1	62*	-3	4
Cc1csc(-c2nc3ccccc3n2C(C(=O)NC(C)(C)C)c2cc3ccccc3o2)c1 (stereo not drawn)	3	x	2	x	x	x	x	x	x
COc1cccc(NC(=O)CN(C)C(=O)c2cc(S(=O)(=O)Nc3ccccc3OC)ccc2C)c1	-1	-7	2	-5	1	-3	x	x	x
O=c1c(O[C@@H]2O[C@H](CO)C(O)C2O)c(-c2ccc(O)c(O)c2)oc2cc(O)cc(O)c12 (stereo partly drawn)	-1	-15	-5	0	14	0	x	x	x
Cn1c(SCC(=O)Nc2ccccc2)nc(O)cc1=O	-1	-4	7	-2	-7	2	-7	-4	x
COc1ccc(NC(=O)COC(=O)c2cc3c(s2)CCC3)cc1	19	57*	1	-3	66*	32	63*	-12	-2
Cc1nn(CCc2nn[nH]n2)c2nc(-c3ccc(Br)cc3)cc(C(F)(F)F)c12	0	53*	4	4	-1	26	24	-15	x
COC(=O)C1=C(C)Nc2c(c(=O)n(C)c(=O)n2C)C1c1ccc(Cl)cc1 (stereo not drawn)	-1	-2	-3	12	2	-4	x	x	x
CCCCNC(=O)C1(C)CCN1Cc1cccc2c(OC)cc(C(=O)OCC)cc12 (stereo not drawn)	1	x	-11	x	-6	1	x	x	x
SMILES	LMPTP inh	Scp1 inh	SUMO1 PPI mod	HKDC1 inh	DNMT1 inh	STEP inh	Scp-1 conf	MG interference	Scp1 DSF
COc1cc2c(cc1NC(=O)c1cc(-c3ccccn3)nc3ccccc13)oc1ccccc12	5	11	5	-11	-13	3	x	x	x
O=C(N/N=C/c1cn(-c2cccs2)nc1-c1ccccc1)c1ccccc1O	4	72*	18	-25	-18	0	27	-24	x
COc1ccc(CNC(=O)C2CCC(CNS(=O)(=O)c3cccs3)CC2)cc1 (stereo not drawn)	-1	-7	-3	0	4	1	x	x	x
O=C1C=C(O)c2cccc(O)c2C1=O	4	50*	0	11	-4	2	43*	-5	12*
COc1ccccc1C(=O)COC(=O)Cc1ccccc1F	-1	-21	-1	-9	7	-1	x	x	x
Cc1cc(C)c(NC(=O)COc2nc3ccccc3nc2C)c(C)c1	-2	58*	-1	15	0	0	-18	-13	x
CN=c1nc(-c2ccccc2)n(-c2ccccc2)s1	-1	76*	3	5	0	-1	29	-7	x
COc1ncccc1-c1nnn(-c2ccccc2)n1	0	-3	5	3	4	-2	x	x	x
COc1ccc(S(=O)(=O)N(C)C[C@H]2Oc3ccc(NS(=O)(=O)c4ccccc4)cc3C(=O)N([C@H](C)CO)C[C@@H]2C)cc1	-1	59*	-6	-1	0	0	5	-10	x
O=C(OCC(O)C1OC(c2ccccc2)OC(COC(=O)c2ccccc2)C1O)c1ccccc1 (stereo not drawn)	2	x	1	x	25	1	x	x	x
CCOC(=O)C1CCc2c(ccc3ccccc23)N1CCC#N (stereo not drawn)	0	x	-12	x	1	5	x	x	x
CCc1cc(C(=O)OC)c(NC(=O)CCC(=O)O)s1	-2	62*	0	-7	-2	2	-10	-11	x
CCc1ccc(OCc2cccc(C(=O)N/N=C\c3cnn(C)c3C)c2)cc1	14	66*	7	-3	15	4	78*	-4	-6
CCC(C)NC(=O)Cn1nc(Cc2ccncc2)c2ccccc2c1=O (stereo not drawn)	-1	-7	2	-2	1	-4	x	x	x
COc1cc([N+](=O)[O-])ccc1NC(=O)CSc1ccccn1	0	x	-27	x	-4	0	x	x	x

Screening results: PubChem BioAssay, Sanford-Burnham Center for Chemical Genomics
